High-throughput results as filed in PubChem BioAssay.
This is a sample that favours compounds with a hit; in the whole collection about 6.8% have one here.
M1 antag – antagonists of rat M1 muscarinic receptor; Muscarinic acetylcholine receptor M1 (Rattus norvegicus), P08482; CHO-M1 cells, Fluo-4 calcium, ACh EC80 antagonist mode; hits give low values; B-score at 10 µM; 64,000 compounds, 3.4% hits;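 active = calcium fluorescence response, raw or row-and-column corrected B-score, differing from the plate sample mean either way at a set confidence level, mostly lower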
M1 ag – M1 muscarinic receptor agonists, primary screen, CHO-M1 cells, Fluo-4 calcium, agonist mode. 64,000 compounds, 3% hits. Muscarinic acetylcholine receptor M1. Fluo-4 calcium fluorescence; hits give high values. AID 626, 2007. B-score at 10 µM;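 active = fluorescence rise, raw or as B-score row- and column-corrected plate score, outside the 99.7% band of its plate's samples, either direction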
HER2 expr 66K – inhibitors of Her2 protein expression, primary screen, SKBR-3 cells, AlphaScreen, 66K library; Receptor tyrosine-protein kinase erbB-2 (Homo sapiens), P04626; SKBR-3 HER2 protein level, 18-24 h; hits give low values; HER2 level % of control, % at 10 µM; 65,000 compounds, 0.69% hits; AID 645, 2007;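 active = HER2 level under 5% of the carrier-only control; inconclusive = no clear call, values can overlap the other calls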;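 note: lower value means stronger loss of Her2 protein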
HEK293 NFkB inh – inhibitors of PMA/ionomycin-induced NF-kB reporter, primary screen, antigen receptor NF-kB inhibitor project, cell-based, HEK-293 luciferase reporter, luminescence; HEK-293 NF-kB luciferase reporter; 62,000 compounds, 0.21% hits; inhibition, % at 3 µM;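 active = inhibition above the mean of all tested compounds plus 3 SD, cut at about 40% in these data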
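System: NF-kB luciferase reporter HEK-293 cells | Replication: Single test | Control set: DMSO vs reference inhibitor | Evaluation: % inhibition | Schedule: 1 h pretreatment, 16 h stimulation, 37 °C | Probe or stimulus: PMA with ionomycin | Compound dosing: One dose, 3 µM | Detection: Luciferase luminescence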
Cdc25B inh – inhibitors of Cdc25B phosphatase catalytic domain, primary screen, biochemical, OMFP fluorescence; recombinant Cdc25B, OMFP fluorescence Ex485/Em525; inhibition, %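 (compounds tested at 10 µM final in the well)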; 65,000 compounds, 0.1% hits; AID 368, 2006; in the data active = inhibition above about 50%
DUSP1 inh – MKP-1 phosphatase inhibitors, primary screen, biochemical, in vitro; Dual specificity protein phosphatase 1 (Homo sapiens), P28562; recombinant MKP-1, OMFP hydrolysis fluorescence; inhibition, %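 (compounds tested at a single concentration somewhere between 10 and 100 µM)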; 65,000 compounds, 0.15% hits; AID 374, 2006;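 active = inhibition above about 50%, limit read from the data; inconclusive = inhibition over screen mean plus 3 SD, below that limit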
Target sequence (P28562 whole entry, looked up): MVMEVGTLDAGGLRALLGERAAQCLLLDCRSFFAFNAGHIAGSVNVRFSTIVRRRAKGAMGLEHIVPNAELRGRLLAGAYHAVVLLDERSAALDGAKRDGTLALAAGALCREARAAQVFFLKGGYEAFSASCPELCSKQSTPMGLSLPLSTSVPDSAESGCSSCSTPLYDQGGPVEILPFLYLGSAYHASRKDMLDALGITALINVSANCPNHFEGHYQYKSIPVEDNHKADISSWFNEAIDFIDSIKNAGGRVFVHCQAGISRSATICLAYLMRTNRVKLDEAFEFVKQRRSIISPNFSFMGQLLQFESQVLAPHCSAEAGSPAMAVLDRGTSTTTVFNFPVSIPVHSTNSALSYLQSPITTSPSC
M1 agonist conf – rat M1 muscarinic receptor agonists, confirmation, CHO-M1 cells, Fluo-4 calcium, duplicate retest | shares compounds with M1 ag | fluorescence change (max-min) at 10 µM | Fluo-4 calcium fluorescence, agonist mode; actives lie on both sides | 1,700 compounds, 19% hits;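 active = fluorescence change differs from the solvent-only DMSO control mean at a set confidence level in both duplicate runs; inconclusive = differs from solvent-only control mean in just one of two runs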;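 note: an EC20 dose of acetylcholine follows compound addition during the same imaging run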
M4 ag counter – agonist activity at rat M4 receptor, confirmation, counter-screen for M1 allosteric modulator project, cell-based, agonist mode; shares compounds with M1 ag; CHO M4/Gqi5 cells, Fluo-4 calcium fluorescence; actives lie on both sides; fluorescence change (max-min) at 10 µM; 1,700 compounds, 9% hits;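 active = fluorescence change differing from the plate's solvent-only control wells at 99.7% confidence in both duplicates, whether higher or lower; inconclusive = differs from solvent controls in only one of two duplicates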
Numbers stand for hits.

Results for CC1CCCN(C/C(O)=C(\C#N)c2nc3ccccc3[nH]2)C1 (configuration not stated) ?
M1 antag: -4.2; M1 ag: 5.4; HER2 expr 66K: inactive; HEK293 NFkB inh: inactive; Cdc25B inh: inactive; DUSP1 inh: inactive; M1 agonist conf: inconclusive; M4 ag counter: inactive

Results for COc1ccc2nc(N3CCC(C)CC3)c(C#N)cc2c1 ?
M1 antag: inactive; M1 ag: 4.01; HER2 expr 66K: inactive; HEK293 NFkB inh: inactive; Cdc25B inh: inactive; DUSP1 inh: inactive; M1 agonist conf: inactive; M4 ag counter: inconclusive

What do the screens show for `CN(C(=O)c1cnc(N2CCN(c3ncccn3)CC2)c2ccccc12)c1ccc(Cl)cc1`?
M1 antag: inactive; M1 ag: 5.3; HER2 expr 66K: inactive; HEK293 NFkB inh: inactive; Cdc25B inh: inactive; DUSP1 inh: inactive; M1 agonist conf: inactive; M4 ag counter: inconclusive

What do the screens show for `Cc1cc(-c2ccccc2)n(-c2ccc(C(=O)N3CCN(c4ncccn4)CC3)cc2)n1`?
M1 antag: inactive; M1 ag: 9.15; HER2 expr 66K: inactive; HEK293 NFkB inh: inactive; Cdc25B inh: inactive; DUSP1 inh: inactive; M1 agonist conf: inconclusive; M4 ag counter: inconclusive

Results for C=CCc1ccccc1OCC(O)CN1CCN(C(=O)OCC)CC1 (configuration not stated) ?
M1 antag: inactive; M1 ag: 28; HER2 expr 66K: inactive; HEK293 NFkB inh: inactive; Cdc25B inh: inactive; DUSP1 inh: inactive; M1 agonist conf: 172; M4 ag counter: inactive

How did CC(=O)Nc1cccc(NC(=O)c2oc3ccccc3c2C)c1 do in these assays?
M1 antag: inactive; M1 ag: 2.3; HER2 expr 66K: inactive; HEK293 NFkB inh: inactive; Cdc25B inh: inactive; DUSP1 inh: inactive; M1 agonist conf: inactive; M4 ag counter: inactive

Results for O=C(O)c1cc(O)c2c(c1)C(=O)c1cccc(O)c1C2=O ?
M1 antag: inactive; M1 ag: 67; HER2 expr 66K: inactive; Cdc25B inh: inactive; DUSP1 inh: inactive; M1 agonist conf: 189; M4 ag counter: inconclusive

What do the screens show for `Cc1ccc(-c2cc(C(=O)N3CCN(c4ncccn4)CC3)c3ccccc3n2)cc1`?
M1 antag: inactive; M1 ag: 8.8; HER2 expr 66K: inactive; HEK293 NFkB inh: inactive; Cdc25B inh: inactive; DUSP1 inh: inactive; M1 agonist conf: inactive; M4 ag counter: -111

How did COCC(C)NC(=O)NC1(C(F)(F)F)Oc2ccc(Cl)cc2O1 (configuration not stated) do in these assays?
M1 antag: inactive; M1 ag: 6.4; HER2 expr 66K: inactive; HEK293 NFkB inh: inactive; Cdc25B inh: inactive; DUSP1 inh: inactive; M1 agonist conf: inconclusive; M4 ag counter: inactive

Results for O=C(c1cc2ccccc2oc1=O)N(Cc1ccc2c(c1)OCO2)Cc1ccco1 ?
M1 antag: inactive; M1 ag: 5.01; HER2 expr 66K: inactive; HEK293 NFkB inh: inactive; Cdc25B inh: inactive; DUSP1 inh: inactive; M1 agonist conf: inactive; M4 ag counter: inconclusive

What do the screens show for `Cn1ccnc1C(O)(c1nnc(-c2ccccc2)o1)C(F)(F)F` (configuration not stated)?
M1 antag: inactive; M1 ag: inactive; HER2 expr 66K: inactive; HEK293 NFkB inh: inactive; Cdc25B inh: inactive; DUSP1 inh: inactive

Results for Cc1nc(SCC(=O)NCc2ccco2)c2c3c(sc2n1)CCCC3 ?
M1 antag: inactive; M1 ag: inactive; HER2 expr 66K: inactive; HEK293 NFkB inh: inactive; Cdc25B inh: inactive; DUSP1 inh: inactive

Results for C=CCn1c(SCC(=O)Nc2cccc(OC)c2)nnc1-c1cccnc1 ?
M1 antag: inactive; M1 ag: inactive; HER2 expr 66K: inactive; HEK293 NFkB inh: inactive; Cdc25B inh: inactive; DUSP1 inh: inactive

Results for CN1CC=C2C(C#N)=C(N)C(C#N)(C#N)C(Cc3ccccc3)C2C1 (configuration not stated) ?
M1 antag: inactive; M1 ag: 29.6; HER2 expr 66K: inactive; HEK293 NFkB inh: inactive; Cdc25B inh: inactive; DUSP1 inh: inactive; M1 agonist conf: 98.4; M4 ag counter: inactive

How did O=C(Cn1cnc2c(nnn2-c2ccc(F)cc2)c1=O)N1CCCC1 do in these assays?
M1 antag: inactive; M1 ag: inactive; HER2 expr 66K: inactive; HEK293 NFkB inh: inactive; Cdc25B inh: inactive; DUSP1 inh: inactive

What do the screens show for `Cc1c(OC(=O)CNC(=O)OC(C)(C)C)ccc2c3c(c(=O)oc12)CCC3`?
M1 antag: inactive; M1 ag: 2.4; HER2 expr 66K: inactive; HEK293 NFkB inh: inactive; Cdc25B inh: inactive; DUSP1 inh: inactive; M1 agonist conf: inactive; M4 ag counter: inactive

What do the screens show for `COc1ccc(-n2nnnc2SCC(=O)Nc2ccc3c(c2)OCCO3)cc1OC`?
M1 antag: inactive; M1 ag: inactive; HER2 expr 66K: inactive; HEK293 NFkB inh: inactive; Cdc25B inh: inactive; DUSP1 inh: inactive

What do the screens show for `CCN1CCN(C(=O)c2ccc3c(=O)n(C4CCCC4)c(=S)[nH]c3c2)CC1`?
M1 antag: inactive; M1 ag: 1.4; HER2 expr 66K: inactive; HEK293 NFkB inh: inactive; Cdc25B inh: inactive; DUSP1 inh: inactive; M1 agonist conf: inactive; M4 ag counter: inactive

What do the screens show for `CCN(C(=O)c1cc(Cl)ccc1OC)c1ccccc1`?
M1 antag: inactive; M1 ag: inactive; HER2 expr 66K: inactive; HEK293 NFkB inh: inactive; Cdc25B inh: inactive; DUSP1 inh: inactive

What do the screens show for `CCNC(=O)CSc1nc2cc(OC)c(OC)cc2c(=O)n1CCC1=CCCCC1`?
M1 antag: inactive; M1 ag: inactive; HER2 expr 66K: inactive; HEK293 NFkB inh: inactive; Cdc25B inh: inactive; DUSP1 inh: inconclusive

What do the screens show for `Nc1nc2n(n1)C(c1ccco1)CC(c1ccc(F)cc1)N2` (configuration not stated)?
M1 antag: inactive; M1 ag: 2.3; HER2 expr 66K: inactive; HEK293 NFkB inh: inactive; Cdc25B inh: inactive; DUSP1 inh: inactive; M1 agonist conf: inconclusive; M4 ag counter: inconclusive

Results for CCC1Oc2ccccc2N(CC(=O)Nc2ccccc2OC)C1=O (configuration not stated) ?
M1 antag: inactive; M1 ag: inactive; HER2 expr 66K: inactive; HEK293 NFkB inh: inactive; Cdc25B inh: inactive; DUSP1 inh: inactive
